From ChEMBL document CHEMBL1681679, “Investigation of a novel molecular descriptor for the lead optimization of 4-aminoquinazolines as vascular endothelial growth factor receptor-2 inhibitors: application for quantitative structure-activity relationship analysis in lead optimization” (Bioorg Med Chem Lett, 2011) come the findings set out here.

T1 sequence (P35968 whole entry): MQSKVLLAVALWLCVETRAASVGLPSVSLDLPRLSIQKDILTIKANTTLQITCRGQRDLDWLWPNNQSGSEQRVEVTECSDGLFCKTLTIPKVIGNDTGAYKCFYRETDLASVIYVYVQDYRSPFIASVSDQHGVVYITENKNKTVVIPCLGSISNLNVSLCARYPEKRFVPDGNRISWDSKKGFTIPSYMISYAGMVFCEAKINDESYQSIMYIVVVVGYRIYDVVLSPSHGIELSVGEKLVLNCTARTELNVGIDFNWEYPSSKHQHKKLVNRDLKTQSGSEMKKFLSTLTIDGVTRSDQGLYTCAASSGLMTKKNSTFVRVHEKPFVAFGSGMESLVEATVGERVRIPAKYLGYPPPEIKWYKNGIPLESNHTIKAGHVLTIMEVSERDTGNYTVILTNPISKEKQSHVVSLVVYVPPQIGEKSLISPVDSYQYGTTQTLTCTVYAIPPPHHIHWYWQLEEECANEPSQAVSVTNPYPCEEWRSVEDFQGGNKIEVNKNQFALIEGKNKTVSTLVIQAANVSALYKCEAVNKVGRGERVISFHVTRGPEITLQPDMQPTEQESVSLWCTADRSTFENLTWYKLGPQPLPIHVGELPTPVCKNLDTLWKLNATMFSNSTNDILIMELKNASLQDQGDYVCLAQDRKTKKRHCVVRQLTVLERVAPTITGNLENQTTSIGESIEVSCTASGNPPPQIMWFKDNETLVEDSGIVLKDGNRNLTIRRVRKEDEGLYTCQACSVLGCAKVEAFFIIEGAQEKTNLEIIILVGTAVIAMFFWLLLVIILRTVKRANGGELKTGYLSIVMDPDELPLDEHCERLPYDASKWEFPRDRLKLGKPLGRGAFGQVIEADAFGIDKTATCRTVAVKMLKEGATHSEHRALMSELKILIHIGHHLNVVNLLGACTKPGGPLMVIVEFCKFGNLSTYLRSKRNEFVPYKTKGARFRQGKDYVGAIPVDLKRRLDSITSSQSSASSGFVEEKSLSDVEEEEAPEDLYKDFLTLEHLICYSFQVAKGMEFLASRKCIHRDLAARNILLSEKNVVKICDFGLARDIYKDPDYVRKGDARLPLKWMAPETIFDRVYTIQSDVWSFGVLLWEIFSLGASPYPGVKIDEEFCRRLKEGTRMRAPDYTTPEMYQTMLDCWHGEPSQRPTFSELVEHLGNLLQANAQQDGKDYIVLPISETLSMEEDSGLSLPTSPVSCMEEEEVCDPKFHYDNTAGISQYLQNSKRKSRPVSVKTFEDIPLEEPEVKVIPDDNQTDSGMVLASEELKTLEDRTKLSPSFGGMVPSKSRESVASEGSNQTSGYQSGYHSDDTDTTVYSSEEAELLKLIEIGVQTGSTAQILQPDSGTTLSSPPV

The first assay concerns the target T1, Vascular endothelial growth factor receptor 2 (Homo sapiens, UniProt P35968). The assay can be described thus: Inhibition of human recombinant His-tagged VEGFR2 assessed as […] absorption at 10 uM by ELISA assay in presence of 20 uM ATP.
Settings: not given
In outline:
(§1)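 Human N-terminal His6-tagged recombinant VEGFR2 kinase domain (aa790-end), 100 ng per well, with 20 μM ATP and 1.5 μM substrate peptide (final), in streptavidin-coated wells. Kinase buffer contains up to 1% DMSO. Read-out is ELISA absorbance at 450 nm. Each run includes blank, control, DMSO control and standard. Value is average percent inhibition at the stated final compound concentration, replicates assayed on separate days.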
What is called inhibition is the change of the read-out against control, counted positive when it falls. In the case of `COc1cc2ncnc(NC3CCCCC3)c2cc1OC`, the inhibition worked out at 17%. On the same count and under the same terms, under `COc1cc2ncnc(Nc3ccc(F)c(F)c3)c2cc1OC` stands 5%; under `COc1cc2ncnc(Nc3ccc(Cl)cc3)c2cc1OC`, 4%. Still for that read-out and setting: next, `COc1cc2ncnc(NC(C)C)c2cc1OC`: 13%; `CCOc1ncnc2cc(OC)c(OC)cc12`: 0%; `COc1cc2ncnc(Nc3ccccc3)c2cc1OC`: 19%.

As for `COc1cc2ncnc(Nc3ccc(C)c(F)c3)c2cc1OC`, the inhibition came out at 66%. Same read-out and setting: under `COc1cc2ncnc(Nc3ccc(C)c(Cl)c3)c2cc1OC` stands 9%; under `COc1cc2ncnc(OC(C)C)c2cc1OC`, 2%; under `COc1cc2ncnc(Nc3ccc(F)cc3)c2cc1OC`, 6%.

The next assay concerns the target T1, Vascular endothelial growth factor receptor 2. Briefly: Inhibition of human recombinant His-tagged VEGFR2 assessed as […] absorption by ELISA assay in presence of 20 uM ATP.
Settings: not given
Background: In an ELISA, binding on a coated surface is turned into a signal by an enzyme label.
One may read the IC50 as the concentration that inhibits the measured activity by half. As to `Cc1cc(F)c(Nc2ncnc3cc(OCc4ccccc4)ccc23)cc1O`, the IC50 was found to be 2 nM.

The next assay shares this target. To be noted: 25 uM.
The compound `COc1ccc(-c2cnc3c(-c4ccsc4)cnn3c2)cc1` returned an inhibition of 46%.

The target is the same in a further assay. Briefly: Inhibition of human recombinant His-tagged VEGFR2 assessed as […] absorption at 20 uM by ELISA assay in presence of 20 uM ATP.
Settings: not given
The method in brief:
as §1
Turning to `Cc1cc(F)c(Nc2ncnc3cc(OCc4ccccc4)ccc23)cc1O`, the inhibition was 37%.
